Reference: ChEMBL document CHEMBL2321672, “Discovery of biphenylacetamide-derived inhibitors of BACE1 using de novo structure-based molecular design” (J Med Chem, 2013)
Active and inactive are the calls of the source. The calls are words filed in the database; no cut-off is given here.

Assays:
[1] = target: T1, Beta-secretase 1 (Homo sapiens, UniProt P56817); test: Inhibition of recombinant BACE1 (unknown origin) using FAM-SEVNLDAEFK-TAMRA as substrate at 100 uM incubated for 30 mins prior to substrate addition by fluorimetric analysis relative to control
[2] = Cytotoxicity against HEK293 cells assessed as cell viability at 100 uM after 24 hrs by MTT assay relative to control; format: cell-based; conditions: human, read-out: Activity
Procedure, shortened: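 MTT viability read-out on mammalian cells after 24-hour exposure to 100 µM compound; viable cells expressed as percentage remaining relative to control; mean ± SEM, n ≥ 3.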

[3] = species: Homo sapiens; test: Selectivity ratio of IC50 for recombinant BACE2 (unknown origin) to IC50 of recombinant BACE1 (unknown origin)
[4] = target: T1, Beta-secretase 1; test: Inhibition of recombinant BACE1 (unknown origin) using FAM-SEVNLDAEFK-TAMRA as substrate incubated for 30 mins prior to substrate addition by fluorimetric analysis
[5] = target: T2, Beta-secretase 2 (Homo sapiens, UniProt Q9Y5Z0); test: Inhibition of recombinant BACE2 (unknown origin) using FAM-SEVNLDAEFK-TAMRA as substrate incubated for 30 mins prior to substrate addition by fluorimetric analysis
T2 sequence (Q9Y5Z0 whole entry): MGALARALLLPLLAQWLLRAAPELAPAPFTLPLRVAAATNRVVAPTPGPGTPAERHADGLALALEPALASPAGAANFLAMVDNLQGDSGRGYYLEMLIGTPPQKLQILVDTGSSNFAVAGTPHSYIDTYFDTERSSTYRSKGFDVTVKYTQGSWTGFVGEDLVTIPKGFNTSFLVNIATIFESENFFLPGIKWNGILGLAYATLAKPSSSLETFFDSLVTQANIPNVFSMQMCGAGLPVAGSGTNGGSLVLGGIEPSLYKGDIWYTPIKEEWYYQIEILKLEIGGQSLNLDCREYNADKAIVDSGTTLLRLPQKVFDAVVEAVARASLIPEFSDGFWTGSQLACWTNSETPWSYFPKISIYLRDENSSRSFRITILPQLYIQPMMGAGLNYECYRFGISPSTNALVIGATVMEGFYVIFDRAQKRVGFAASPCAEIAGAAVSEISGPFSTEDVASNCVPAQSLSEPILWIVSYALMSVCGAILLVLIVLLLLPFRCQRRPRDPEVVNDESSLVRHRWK

[6] = target: T1, Beta-secretase 1; test: Inhibition of BACE1 (unknown origin) -mediated sAP-APP production expressed in HEK293 cells coexpressing N-terminal […] APP at 100 uM after 24 hrs by spectrophotometric analysis; format: cell-based
Procedure, shortened: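 HEK 293 cells stably expressing BACE1 plus wild-type human APP carrying an N-terminal alkaline phosphatase tag (AP-APP) were incubated with compound. Release of sAP-APP into conditioned media was quantified as alkaline phosphatase activity and expressed as percentage of the matched control.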

[7] = test system: HEK293; test: Effect on sAPPalpha level in HEK293 cells coexpressing N-terminal […] APP at 100 uM after 24 hrs by Western blotting analysis; format: functional
Procedure, shortened: (§1)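 HEK 293 cells over-expressing BACE1 were exposed to compound at 100 µM for 24 hours. Conditioned media were western blotted for sAPPα and sAPPβ, with sAPPβ detected by antibody 1A9. Levels were compared with control.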

[8] = target: T1, Beta-secretase 1; test: Inhibition of BACE1 (unknown origin) expressed in HEK293 cells coexpressing N-terminal […] APP assessed as decrease in sAPPbeta level at 100 uM after 24 hrs by Western blotting analysis; format: cell-based; procedure, shortened: as §1

T1 sequence (P56817 whole entry): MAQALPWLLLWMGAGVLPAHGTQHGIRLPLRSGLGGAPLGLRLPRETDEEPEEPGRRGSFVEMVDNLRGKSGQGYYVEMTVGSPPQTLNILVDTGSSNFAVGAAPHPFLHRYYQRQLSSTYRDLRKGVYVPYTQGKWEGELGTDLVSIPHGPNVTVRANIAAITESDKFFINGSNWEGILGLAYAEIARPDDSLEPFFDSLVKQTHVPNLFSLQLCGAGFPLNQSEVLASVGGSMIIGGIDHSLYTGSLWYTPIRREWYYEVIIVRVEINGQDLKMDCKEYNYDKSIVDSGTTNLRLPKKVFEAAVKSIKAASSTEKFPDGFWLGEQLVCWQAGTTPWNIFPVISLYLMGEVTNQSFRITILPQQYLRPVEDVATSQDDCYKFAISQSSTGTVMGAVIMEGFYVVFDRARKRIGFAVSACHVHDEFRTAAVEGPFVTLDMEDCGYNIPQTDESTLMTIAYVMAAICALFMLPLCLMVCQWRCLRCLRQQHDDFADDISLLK

| SMILES | inhibition [1] | viability at 24 h, 100 µM [2] [%] | Ratio IC50 [3] | IC50 ([4]; read-out: IC50) [µM] | IC50 [5] [µM] | also measured |
| --- | --- | --- | --- | --- | --- | --- |
| NCc1ccc(CNC(=O)Cc2ccc(-c3cccc(C(F)(F)F)c3)cc2)cc1 | 60.7% | 46 | 2 | 58.9 | 319 | – |
| CC[N+](CC)(CC)Cc1ccc(CNC(=O)Cc2ccc(-c3ccccc3)cc2)cc1 | 44.1% | 40 | – | > 100 | – | – |
| O=C(Cc1ccc(-c2ccccc2)cc1)Nc1ccc(Br)cc1 | inactive | – | – | – | – | – |
| NCc1ccc(CNC(=O)Cc2ccc(-c3ccccc3)cc2)cc1 | 35.6% | 42 | 2 | 323 | > 1000 | – |
| NCc1ccc(CNC(=O)Cc2ccc(-c3ccc(O)cc3)cc2)cc1 | 41.3% | – | – | > 100 | – | – |
| NCc1ccc(CNC(=O)Cc2ccc(-c3c(F)c(F)c(F)c(F)c3F)cc2)cc1 | 51.8% | 68 | 2 | 101 | 246 | inhibition [6]: 39.4%; Activity ([7]; Homo sapiens): inactive; inhibition [8]: Active |
| O=C(Cc1ccc(-c2ccccc2)cc1)NCc1ccc(CN2Cc3ccccc3C2)cc1 | 70.1% | 80 | 2 | 63.3 | > 1000 | inhibition [6]: 21.7%; Activity [7]: 10%; inhibition [8]: 33% |
| O=C(Cc1ccc(-c2ccccc2)cc1)NCc1ccc(CN2CCCC2)cc1 | 24.4% | 24 | – | > 100 | – | – |
| O=C(Cc1ccc(-c2cccc(C(F)(F)F)c2)cc1)NCc1ccccc1 | – | 27 | – | – | – | IC50 [4]: Not Active |
| COc1ccc(NC(=O)Cc2ccc(-c3ccccc3)cc2)cc1 | inactive | – | – | – | – | – |
| O=C(Cc1ccc(-c2ccccc2)cc1)NCc1ccccc1 | 15.2% | 93 | – | – | – | inhibition [4]: inactive |
| COc1ccc(CNC(=O)Cc2ccc(-c3ccccc3)cc2)cc1 | inactive | 82 | – | – | – | inhibition [4]: inactive |
| O=C(Cc1ccc(-c2cc(C(F)(F)F)cc(C(F)(F)F)c2)cc1)NCc1ccccc1 | – | 76 | – | – | – | IC50 [4]: Not Active |
| NCc1ccc(CNC(=O)C(Cc2ccccc2)c2ccc(-c3ccccc3)cc2)cc1 (stereo unspecified) | 102% | 15 | – | 26.9 | 21 | – |
| NCc1ccc(CNC(=O)Cc2ccc(-c3cc(C(F)(F)F)cc(C(F)(F)F)c3)cc2)cc1 | 80.6% | 8 | – | 63.9 | 33.2 | – |
| CCN(CC)Cc1ccc(CNC(=O)Cc2ccc(-c3ccccc3)cc2)cc1 | 34.4% | 38 | – | > 100 | – | – |
| CC(C)C(C(=O)NCc1ccc(CN)cc1)c1ccc(-c2ccccc2)cc1 (stereo unspecified) | 66.1% | 50 | 2 | 33.5 | 100 | – |
| NCc1ccc(CNC(=O)Cc2ccc(-c3ccccc3)cc2O)cc1 | 42.5% | 18 | – | > 100 | – | – |
| C[C@@H](C(=O)NCc1ccc(CN)cc1)c1ccc(-c2ccccc2)c(F)c1 | 55.5% | 18 | 2 | 85.7 | 194 | – |
| O=C(Cc1ccc(-c2c(F)c(F)c(F)c(F)c2F)cc1)NCc1ccccc1 | – | 61 | – | – | – | IC50 [4]: Not Active |
| O=C(Cc1ccc(-c2ccccc2)cc1)NCCc1c[nH]c2ccccc12 | inactive | – | – | – | – | – |
| NCc1ccc(CNC(=O)Cc2ccc(-c3ccccc3)c(O)c2)cc1 | 28.1% | 50 | – | > 100 | – | – |
| CC(C(=O)NCc1ccc(CN)cc1)c1ccc(-c2ccccc2)c(F)c1 (stereo unspecified) | 51.7% | 11 | 2 | 77.1 | 207 | – |
